This note sets out measurements from ChEMBL document CHEMBL1148129, “Reversal of multidrug resistance by tropane alkaloids from the stems of Erythroxylum rotundifolium” (2002).

≈ marks a conversion by molar mass, not a printed value. Calls of active or inactive are those of the source. The calls are words filed in the database; no cut-off is given here. A value given as a limit tells only on which side of the number the result lay.

One test has as its system Col2. Kind of test: Cytotoxicity against human Col2 cells. Format: functional. The following applies: read-out: ED50 (the source's name).
Consider `COc1cc(/C=C/C(=O)O[C@@H]2C[C@@H]3[C@@H](OC(=O)c4cc(OC)c(OC)c(OC)c4)[C@@H](O)[C@H](C2)N3C)cc(OC)c1OC`, for which the EC50 stood at 10.4 µg/mL (≈ 17.7 µM).
Same read-out and setting: the value for `COc1cc(/C=C/C(=O)O[C@@H]2C[C@@H]3[C@@H](OC(=O)c4ccccc4)[C@@H](O)[C@H](C2)N3C)cc(OC)c1OC` was greater than 20 µg/mL; that for `COc1cc(/C=C/C(=O)O[C@H]2C[C@H]3C[C@H](OC(=O)c4ccccc4)[C@@H](C2)N3C)cc(OC)c1OC` was 5.1 µg/mL (≈ 10.6 µM).
The same measure, in the same setting: the value for `COc1cc(/C=C/C(=O)O[C@@H]2C[C@@H]3[C@@H](OC(=O)c4ccccc4)[C@@H](OC(C)=O)[C@H](C2)N3C)cc(OC)c1OC` was greater than 20 µg/mL.

System in a further test: not listed separately
Kind of test: Cytotoxicity against human BC1 cells. Format: functional. The following applies: read-out: ED50 (the source's name).
In the case of `COc1cc(/C=C\C(=O)O[C@H]2C[C@H]3C[C@H](OC(=O)c4ccccc4)[C@@H](C2)N3C)cc(OC)c1OC`, the EC50 is greater than 20 µg/mL.
The same measure, in the same setting: the result for `COc1cc(/C=C/C(=O)O[C@@H]2C[C@@H]3[C@@H](OC(=O)c4cc(OC)c(OC)c(OC)c4)[C@@H](O)[C@H](C2)N3C)cc(OC)c1OC` reads 6.1 µg/mL (≈ 10.4 µM); that for `COc1cc(/C=C/C(=O)O[C@@H]2C[C@@H]3[C@@H](OC(=O)c4ccccc4)[C@@H](O)[C@H](C2)N3C)cc(OC)c1OC`, greater than 20 µg/mL; that for `CN1C2C[C@H](O)CC1[C@@H](OC(=O)c1ccccc1)C2` (some centres not stated), greater than 20 µg/mL.
As for `COc1cc(/C=C/C(=O)O[C@H]2C[C@H]3C[C@H](OC(=O)c4ccccc4)[C@@H](C2)N3C)cc(OC)c1OC`, the EC50 amounted to 15.3 µg/mL (≈ 31.8 µM).
As to `COc1cc(/C=C/C(=O)O[C@@H]2C[C@@H]3[C@@H](OC(=O)c4ccccc4)[C@@H](OC(C)=O)[C@H](C2)N3C)cc(OC)c1OC`, the EC50 amounted to 14.6 µg/mL (≈ 27.1 µM).

The subject of a further test is Lu1. Nature of the test: Cytotoxicity against human Lu1 cells. The following applies: read-out: ED50 (the source's name). It counts as functional.
`COc1cc(/C=C\C(=O)O[C@H]2C[C@H]3C[C@H](OC(=O)c4ccccc4)[C@@H](C2)N3C)cc(OC)c1OC`: the EC50 was greater than 20 µg/mL.
For `COc1cc(/C=C/C(=O)O[C@@H]2C[C@@H]3[C@@H](OC(=O)c4cc(OC)c(OC)c(OC)c4)[C@@H](O)[C@H](C2)N3C)cc(OC)c1OC`, the EC50 stood at 14.6 µg/mL (≈ 24.8 µM).
Still for that read-out and setting: the value for `COc1cc(/C=C/C(=O)O[C@@H]2C[C@@H]3[C@@H](OC(=O)c4ccccc4)[C@@H](O)[C@H](C2)N3C)cc(OC)c1OC` was greater than 20 µg/mL; that for `CN1C2C[C@H](O)CC1[C@@H](OC(=O)c1ccccc1)C2` (some centres not stated) was greater than 20 µg/mL; that for `COc1cc(/C=C/C(=O)O[C@H]2C[C@H]3C[C@H](OC(=O)c4ccccc4)[C@@H](C2)N3C)cc(OC)c1OC` was greater than 20 µg/mL.
Still for that read-out and setting: the result for `COc1cc(/C=C/C(=O)O[C@@H]2C[C@@H]3[C@@H](OC(=O)c4ccccc4)[C@@H](OC(C)=O)[C@H](C2)N3C)cc(OC)c1OC` reads greater than 20 µg/mL.

For the next test, the system named is KB. Kind of test: Cytotoxicity against human KB cells. It counts as functional. Particulars: read-out: ED50 (the source's name). The method in brief:
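Parental (drug-sensitive) KB oral epidermoid carcinoma cells were exposed to test compound without vinblastine. Cytotoxicity is reported as ED50 in µg/mL.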
As for `COc1cc(/C=C\C(=O)O[C@H]2C[C@H]3C[C@H](OC(=O)c4ccccc4)[C@@H](C2)N3C)cc(OC)c1OC`, the EC50 was greater than 20 µg/mL.
Turning to `COc1cc(/C=C/C(=O)O[C@@H]2C[C@@H]3[C@@H](OC(=O)c4cc(OC)c(OC)c(OC)c4)[C@@H](O)[C@H](C2)N3C)cc(OC)c1OC`, the EC50 is 12.6 µg/mL (≈ 21.4 µM).
Take `COc1cc(/C=C/C(=O)O[C@@H]2C[C@@H]3[C@@H](OC(=O)c4ccccc4)[C@@H](O)[C@H](C2)N3C)cc(OC)c1OC`: the EC50 is greater than 20 µg/mL.
Consider `CN1C2C[C@H](O)CC1[C@@H](OC(=O)c1ccccc1)C2` (some centres not stated), for which the EC50 was greater than 20 µg/mL.
Still for that read-out and setting: the result for `COc1cc(/C=C/C(=O)O[C@H]2C[C@H]3C[C@H](OC(=O)c4ccccc4)[C@@H](C2)N3C)cc(OC)c1OC` reads 10.3 µg/mL (≈ 21.4 µM); that for `COc1cc(/C=C/C(=O)O[C@@H]2C[C@@H]3[C@@H](OC(=O)c4ccccc4)[C@@H](OC(C)=O)[C@H](C2)N3C)cc(OC)c1OC`, 14.8 µg/mL (≈ 27.4 µM).

Another test concerns ASK. Nature of the test: Cytotoxicity against human ASK cells at 20 ug/mL. It counts as functional, cell-based.
Details: not given
Consider `COc1cc(/C=C/C(=O)O[C@@H]2C[C@@H]3[C@@H](OC(=O)c4cc(OC)c(OC)c(OC)c4)[C@@H](O)[C@H](C2)N3C)cc(OC)c1OC`, for which the outcome was inactive.
Regarding `COc1cc(/C=C/C(=O)O[C@@H]2C[C@@H]3[C@@H](OC(=O)c4ccccc4)[C@@H](O)[C@H](C2)N3C)cc(OC)c1OC`, the outcome was inactive.
On the same count and under the same terms, the value for `COc1cc(/C=C/C(=O)O[C@H]2C[C@H]3C[C@H](OC(=O)c4ccccc4)[C@@H](C2)N3C)cc(OC)c1OC` was “inactive”; that for `COc1cc(/C=C/C(=O)O[C@@H]2C[C@@H]3[C@@H](OC(=O)c4ccccc4)[C@@H](OC(C)=O)[C@H](C2)N3C)cc(OC)c1OC` was “inactive”.

For the next test, the system named is LNCaP. Nature of the test: Cytotoxicity against human LNCAP cells. The following applies: read-out: ED50 (the source's name). It counts as functional.
As for `COc1cc(/C=C/C(=O)O[C@@H]2C[C@@H]3[C@@H](OC(=O)c4cc(OC)c(OC)c(OC)c4)[C@@H](O)[C@H](C2)N3C)cc(OC)c1OC`, the EC50 was determined as 15 µg/mL (≈ 25.5 µM).
Take `COc1cc(/C=C/C(=O)O[C@@H]2C[C@@H]3[C@@H](OC(=O)c4ccccc4)[C@@H](O)[C@H](C2)N3C)cc(OC)c1OC`: the EC50 is 6.7 µg/mL (≈ 13.5 µM).
Same read-out and setting: the result for `COc1cc(/C=C/C(=O)O[C@H]2C[C@H]3C[C@H](OC(=O)c4ccccc4)[C@@H](C2)N3C)cc(OC)c1OC` reads 10 µg/mL (≈ 20.8 µM).
With `COc1cc(/C=C/C(=O)O[C@@H]2C[C@@H]3[C@@H](OC(=O)c4ccccc4)[C@@H](OC(C)=O)[C@H](C2)N3C)cc(OC)c1OC`, the EC50 was 14.9 µg/mL (≈ 27.6 µM).

System in a further test: not listed separately
Nature of the test: Cytotoxicity against human KBV1 cells in absence of vinblastine. It counts as functional. Particulars: KB-V1, read-out: ED50 (the source's name). The method in brief: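 Multidrug-resistant oral epidermoid carcinoma KB-V1 cells were incubated with test compound alone, with no vinblastine added. Cytotoxicity is reported as ED50 in µg/mL.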
In the case of `COc1cc(/C=C\C(=O)O[C@H]2C[C@H]3C[C@H](OC(=O)c4ccccc4)[C@@H](C2)N3C)cc(OC)c1OC`, the EC50 was found to be 3.5 µg/mL (≈ 7.27 µM).
The same measure, in the same setting: the result for `COc1cc(/C=C/C(=O)O[C@@H]2C[C@@H]3[C@@H](OC(=O)c4cc(OC)c(OC)c(OC)c4)[C@@H](O)[C@H](C2)N3C)cc(OC)c1OC` reads 20 µg/mL (≈ 34 µM).
Still for that read-out and setting: the result for `COc1cc(/C=C/C(=O)O[C@@H]2C[C@@H]3[C@@H](OC(=O)c4ccccc4)[C@@H](O)[C@H](C2)N3C)cc(OC)c1OC` reads 2.6 µg/mL (≈ 5.23 µM).
Still for that read-out and setting: the result for `CN1C2C[C@H](O)CC1[C@@H](OC(=O)c1ccccc1)C2` (some centres not stated) reads greater than 20 µg/mL; that for `COc1cc(/C=C/C(=O)O[C@H]2C[C@H]3C[C@H](OC(=O)c4ccccc4)[C@@H](C2)N3C)cc(OC)c1OC`, 3.6 µg/mL (≈ 7.48 µM).
On to `COc1cc(/C=C/C(=O)O[C@@H]2C[C@@H]3[C@@H](OC(=O)c4ccccc4)[C@@H](OC(C)=O)[C@H](C2)N3C)cc(OC)c1OC`, for which the EC50 is 13.2 µg/mL (≈ 24.5 µM).

System in the next test: not listed separately
Nature of the test: Cytotoxicity against human KBV1 cells in presence of vinblastine. It counts as functional. Particulars: KB-V1, read-out: ED50 (the source's name). In a few lines: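 Multidrug-resistant oral epidermoid carcinoma KB-V1 cells were incubated with test compound in the presence of vinblastine at 1.0 µg/mL. Cytotoxicity is reported as ED50 in µg/mL.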
Turning to `COc1cc(/C=C\C(=O)O[C@H]2C[C@H]3C[C@H](OC(=O)c4ccccc4)[C@@H](C2)N3C)cc(OC)c1OC`, the EC50 was 0.3 µg/mL.
The same measure, in the same setting: the value for `COc1cc(/C=C/C(=O)O[C@@H]2C[C@@H]3[C@@H](OC(=O)c4cc(OC)c(OC)c(OC)c4)[C@@H](O)[C@H](C2)N3C)cc(OC)c1OC` was 6.6 µg/mL.
The same measure, in the same setting: the value for `COc1cc(/C=C/C(=O)O[C@@H]2C[C@@H]3[C@@H](OC(=O)c4ccccc4)[C@@H](O)[C@H](C2)N3C)cc(OC)c1OC` was 0.3 µg/mL; that for `CN1C2C[C@H](O)CC1[C@@H](OC(=O)c1ccccc1)C2` (some centres not stated) was greater than 20 µg/mL.
On the same count and under the same terms, the value for `COc1cc(/C=C/C(=O)O[C@H]2C[C@H]3C[C@H](OC(=O)c4ccccc4)[C@@H](C2)N3C)cc(OC)c1OC` was 0.2 µg/mL; that for `COc1cc(/C=C/C(=O)O[C@@H]2C[C@@H]3[C@@H](OC(=O)c4ccccc4)[C@@H](OC(C)=O)[C@H](C2)N3C)cc(OC)c1OC` was 1.1 µg/mL.
